Legend:
[1] = biological target: Cytochrome P450 2D6 (Homo sapiens, UniProt P10635); experiment: Inhibition of human CYP2D6 expressed in Escherichia coli; type: ADME
Procedure, shortened: (§1)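 Human CYP isoforms expressed in E. coli; IC50 from n = 3. Probe substrates diethoxyfluorescein and 7-benzyloxyquinoline are stated for CYP3A4.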

[2] = Ratio of drug uptake from blood to plasma in rat; type: ADME
Procedure, shortened: (§2)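 In vitro partitioning of the compound into the cellular fraction of rat, dog and human blood, reported as the blood:plasma ratio.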

[3] = Plasma protein binding in human; type: ADME, cell-free; conditions: read-out: PPB (converted)
[4] = Plasma clearance in Han Wistar rat at 0.25 mg/kg, iv up to 7 hrs by LC-MS/MS analysis; type: ADME, organism-based; design: dose 0.25 mg/kg, route intravenous
Procedure, shortened: (§3)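 Han Wistar rats dosed 0.25 mg/kg intravenously; plasma sampled at various times up to 7 h postdose. Clearance expressed as percentage of liver blood flow.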

[5] = system: Hepatocyte; experiment: Drug metabolism in human hepatocytes assessed as metabolite M2 formation at 12.5 uM after 2 hrs by LC-MS/MS analysis; type: ADME, cell-based
Procedure, shortened: (§4)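 Human hepatocytes incubated with substrate at 12.5 μM for 2 h. Products characterized by LC–MS/MS on a C18 column, 5–95% acetonitrile gradient in water with 0.1% formic acid over 8 min. Metabolites numbered by elution order. Abundance is semiquantitative from peak heights (low/medium/high), assuming equal analyte response.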

[6] = system: Rattus norvegicus; experiment: Clearance in Han Wistar rat at 0.25 mg/kg, iv up to 7 hrs by LC-MS/MS analysis relative to liver blood flow; type: ADME, organism-based; design: dose 0.25 mg/kg, route intravenous; conditions: in vivo; procedure, shortened: as §3
[7] = system: Hepatocyte; experiment: Drug metabolism in human hepatocytes assessed as metabolite M13 formation at 12.5 uM after 2 hrs by LC-MS/MS analysis; type: ADME, cell-based; procedure, shortened: as §4
[8] = biological target: Beta-1 adrenergic receptor (Homo sapiens, UniProt P08588); experiment: Agonist activity at human beta1 adrenoceptor transfected in CHO cells assessed as cyclic AMP accumulation after 45 mins by fluorescence polarization assay; type: cell-based
[9] = system: Cavia porcellus; experiment: Bronchodilatory activity in guinea pig assessed as inhibition of histamine-induced bronchoconstriction administered via nebulization 2 mins prior to histamine challenge relative to salmeterol acetate; type: functional
Procedure, shortened: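 Conscious guinea pigs (n = 24 per group) in a whole-body plethysmograph; agonist given by 2 min nebulization before challenge with nebulized histamine (10 mM, 1.3 min). Enhanced pause (PenH) was recorded for 15 min as the index of airway obstruction. Potency was expressed as EC90 by nebulizer concentration and compared with salmeterol acetate.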

[10] = system: Salmonella typhimurium; experiment: Genotoxicity in Salmonella typhimurium by Ames assay; type: toxicity, organism-based; conditions: salmonella enterica subsp. enterica serovar typhimurium
Procedure, shortened: (§5)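 Acetate and 4-biphenylsulfonate salts screened in Ames and mouse lymphoma L5178Y assays, with and without a rat liver metabolic activation system.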

[11] = Oral bioavailability in beagle dog at 0.25 mg/kg up to 8 hrs by LC-MS/MS analysis; type: ADME, organism-based, Canis lupus familiaris; conditions: in vivo
Procedure, shortened: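 Beagle dogs dosed 0.25 mg/kg orally, with 0.05 mg/kg iv reference arm; plasma collected at various time points up to 8 h postdose.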

[12] = Oral bioavailability in Han Wistar rat at 2 mg/kg up to 7 hrs by LC-MS/MS analysis; type: ADME, organism-based; conditions: in vivo
[13] = biological target: 5-hydroxytryptamine receptor 1B (Homo sapiens, UniProt P28222); experiment: Binding affinity to human 5HT1B receptor
[14] = Drug metabolism in human hepatocytes at 1 uM after 2 hrs by LC-MS/MS analysis; type: ADME, cell-based, Hepatocyte; conditions: read-out: Drug metabolism
Procedure, shortened: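 Human hepatocytes incubated with substrate at 1 μM for 2 h; percentage turnover of parent determined.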

[15] = system: Hepatocyte; experiment: Drug metabolism in human hepatocytes assessed as metabolite M12 formation at 12.5 uM after 2 hrs by LC-MS/MS analysis; type: ADME, cell-based; procedure, shortened: as §4
[16] = system: Cavia porcellus; experiment: Bronchodilatory activity in guinea pig assessed as duration of action of inhibition of histamine-induced bronchoconstriction at EC90 administered via nebulization 2 mins prior to histamine challenge; type: functional
Procedure, shortened: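 Conscious guinea pigs, n = 24 per group, given test agonist as a nebulized solution in dimethylacetamide–saline vehicle (2 min nebulization) before histamine (10 mM, nebulized 1.3 min) in a whole-body plethysmograph. PenH recorded for 15 min as index of airway obstruction. Dose expressed as nebulizer concentration; duration taken as time to 50% recovery.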

[17] = biological target: Beta-3 adrenergic receptor (Homo sapiens, UniProt P13945); experiment: Agonist activity at human beta3 adrenoceptor transfected in CHO cells assessed as cyclic AMP accumulation after 45 mins by fluorescence polarization assay; type: cell-based
[18] = biological target: Cytochrome P450 2C9 (Homo sapiens, UniProt P11712); experiment: Inhibition of human CYP2C9 expressed in Escherichia coli; type: ADME; procedure, shortened: as §1
[19] = system: Hepatocyte; experiment: Drug metabolism in human hepatocytes assessed as metabolite M1 formation at 12.5 uM after 2 hrs by LC-MS/MS analysis; type: ADME, cell-based; procedure, shortened: as §4
[20] = Plasma protein binding in dog; type: ADME, cell-free, Canis lupus familiaris; conditions: read-out: PPB (converted)
[21] = Plasma protein binding in rat; type: ADME, cell-free; conditions: read-out: PPB (converted)
[22] = Volume of distribution at steady state in Han Wistar rat at 0.25 mg/kg, iv up to 7 hrs by LC-MS/MS analysis; type: ADME, organism-based; design: dose 0.25 mg/kg, route intravenous; conditions: in vivo, read-out: Vdss; procedure, shortened: as §3
[23] = system: Liver microsome; experiment: Clearance in human liver microsomes; type: ADME
Procedure, shortened: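 Compound incubated with liver microsomes; in vitro metabolic clearance expressed as (mL/min)/g liver.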

[24] = biological target: T1, 5-hydroxytryptamine receptor 1A (Homo sapiens, UniProt P08908); experiment: Binding affinity to human 5HT1A receptor
T1 sequence (P08908 whole entry): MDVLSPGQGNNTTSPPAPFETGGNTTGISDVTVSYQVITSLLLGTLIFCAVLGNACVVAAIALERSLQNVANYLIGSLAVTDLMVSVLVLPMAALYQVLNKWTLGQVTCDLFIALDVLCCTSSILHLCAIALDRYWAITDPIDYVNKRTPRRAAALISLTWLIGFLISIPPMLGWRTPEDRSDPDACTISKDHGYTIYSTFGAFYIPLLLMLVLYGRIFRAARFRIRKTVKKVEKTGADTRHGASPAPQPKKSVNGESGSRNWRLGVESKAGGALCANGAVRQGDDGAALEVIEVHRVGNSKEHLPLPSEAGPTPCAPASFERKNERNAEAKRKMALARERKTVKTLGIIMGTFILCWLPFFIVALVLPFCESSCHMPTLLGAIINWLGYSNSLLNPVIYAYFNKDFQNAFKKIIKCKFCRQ

[25] = Half life in Han Wistar rat at 0.25 mg/kg, iv up to 7 hrs by LC-MS/MS analysis; type: ADME, organism-based; design: dose 0.25 mg/kg, route intravenous; conditions: in vivo; procedure, shortened: as §3
[26] = Half life in beagle dog at 0.05 mg/kg, iv up to 8 hrs by LC-MS/MS analysis; type: ADME, organism-based, Canis lupus familiaris; design: dose 0.05 mg/kg, route intravenous; conditions: in vivo
Procedure, shortened: (§6)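 Beagle dogs dosed 0.05 mg/kg intravenously; plasma collected at various time points up to 8 h postdose.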

[27] = Plasma clearance in beagle dog at 0.05 mg/kg, iv up to 8 hrs by LC-MS/MS analysis; type: ADME, organism-based, Canis lupus familiaris; design: dose 0.05 mg/kg, route intravenous; procedure, shortened: as §6
[28] = Ratio of drug uptake from blood to plasma in dog; type: ADME, Canis lupus familiaris; procedure, shortened: as §2
[29] = system: L5178Y; experiment: Genotoxicity against mouse L5178Y cells in presence of rat liver metabolic activation system; type: toxicity, cell-based; procedure, shortened: as §5
[30] = Ratio of drug uptake from blood to plasma in human; type: ADME; procedure, shortened: as §2
[31] = Oral absorption in Han Wistar rat at 2 mg/kg up to 7 hrs by LC-MS/MS analysis; type: ADME, organism-based; design: dose 2 mg/kg; conditions: in vivo, read-out: Fa
Procedure, shortened: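 Rat oral absorption from hepatic portal vein plasma, corrected for systemic circulation levels, after β-glucuronidase treatment of samples (deconjugated HPV model). Expressed as h·ng/mL.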

Beta-3 adrenergic receptor, sequence (P13945 whole entry): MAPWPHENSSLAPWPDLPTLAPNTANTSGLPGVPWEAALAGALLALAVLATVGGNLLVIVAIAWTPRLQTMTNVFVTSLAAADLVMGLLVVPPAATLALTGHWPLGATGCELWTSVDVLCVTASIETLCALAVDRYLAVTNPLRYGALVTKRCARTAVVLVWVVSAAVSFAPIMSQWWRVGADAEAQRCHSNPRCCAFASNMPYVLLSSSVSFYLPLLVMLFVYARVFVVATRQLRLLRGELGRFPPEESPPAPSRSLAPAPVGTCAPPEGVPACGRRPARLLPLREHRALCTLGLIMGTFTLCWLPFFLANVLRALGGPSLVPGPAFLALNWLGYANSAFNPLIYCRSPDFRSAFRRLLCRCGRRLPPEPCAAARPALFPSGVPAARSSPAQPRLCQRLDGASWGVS
Beta-1 adrenergic receptor, sequence (P08588 whole entry): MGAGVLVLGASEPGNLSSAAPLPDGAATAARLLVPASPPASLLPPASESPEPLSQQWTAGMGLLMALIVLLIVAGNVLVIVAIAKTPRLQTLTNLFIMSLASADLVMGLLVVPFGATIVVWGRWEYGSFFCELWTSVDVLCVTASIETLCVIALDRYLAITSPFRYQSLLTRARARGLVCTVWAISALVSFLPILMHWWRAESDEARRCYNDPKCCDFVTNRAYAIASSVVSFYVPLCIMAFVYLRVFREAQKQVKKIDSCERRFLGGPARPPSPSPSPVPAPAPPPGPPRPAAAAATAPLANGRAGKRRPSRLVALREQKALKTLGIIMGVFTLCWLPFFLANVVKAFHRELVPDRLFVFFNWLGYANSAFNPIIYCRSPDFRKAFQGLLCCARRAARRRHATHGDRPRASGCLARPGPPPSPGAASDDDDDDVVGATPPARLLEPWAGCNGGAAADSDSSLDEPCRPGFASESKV
5-hydroxytryptamine receptor 1B, sequence (P28222 whole entry): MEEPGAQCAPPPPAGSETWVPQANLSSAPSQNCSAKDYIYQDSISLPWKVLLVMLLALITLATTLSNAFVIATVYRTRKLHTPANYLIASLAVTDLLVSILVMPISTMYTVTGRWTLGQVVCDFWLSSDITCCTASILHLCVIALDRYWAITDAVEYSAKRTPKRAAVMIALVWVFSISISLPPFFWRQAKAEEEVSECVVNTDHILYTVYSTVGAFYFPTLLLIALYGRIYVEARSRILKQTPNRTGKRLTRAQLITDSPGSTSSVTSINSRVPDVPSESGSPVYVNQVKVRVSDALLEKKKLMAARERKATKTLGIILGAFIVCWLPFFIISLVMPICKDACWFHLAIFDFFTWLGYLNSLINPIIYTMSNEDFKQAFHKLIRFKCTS
Cytochrome P450 2C9, sequence (P11712 whole entry): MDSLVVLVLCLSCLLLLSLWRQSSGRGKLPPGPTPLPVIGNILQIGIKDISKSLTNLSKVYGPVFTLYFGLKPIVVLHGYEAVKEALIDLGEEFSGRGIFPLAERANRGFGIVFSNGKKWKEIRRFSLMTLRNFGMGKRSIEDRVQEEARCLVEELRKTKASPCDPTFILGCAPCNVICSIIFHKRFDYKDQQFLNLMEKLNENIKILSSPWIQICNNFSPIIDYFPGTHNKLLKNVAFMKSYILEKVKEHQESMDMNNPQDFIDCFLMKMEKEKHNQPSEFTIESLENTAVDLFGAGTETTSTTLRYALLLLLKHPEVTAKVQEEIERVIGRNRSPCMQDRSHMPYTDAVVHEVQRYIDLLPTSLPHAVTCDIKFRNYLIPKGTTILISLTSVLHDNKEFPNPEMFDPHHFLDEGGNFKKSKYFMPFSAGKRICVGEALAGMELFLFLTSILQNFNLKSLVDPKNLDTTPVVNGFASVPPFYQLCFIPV
Cytochrome P450 2D6, sequence (P10635 whole entry, canonical isoform): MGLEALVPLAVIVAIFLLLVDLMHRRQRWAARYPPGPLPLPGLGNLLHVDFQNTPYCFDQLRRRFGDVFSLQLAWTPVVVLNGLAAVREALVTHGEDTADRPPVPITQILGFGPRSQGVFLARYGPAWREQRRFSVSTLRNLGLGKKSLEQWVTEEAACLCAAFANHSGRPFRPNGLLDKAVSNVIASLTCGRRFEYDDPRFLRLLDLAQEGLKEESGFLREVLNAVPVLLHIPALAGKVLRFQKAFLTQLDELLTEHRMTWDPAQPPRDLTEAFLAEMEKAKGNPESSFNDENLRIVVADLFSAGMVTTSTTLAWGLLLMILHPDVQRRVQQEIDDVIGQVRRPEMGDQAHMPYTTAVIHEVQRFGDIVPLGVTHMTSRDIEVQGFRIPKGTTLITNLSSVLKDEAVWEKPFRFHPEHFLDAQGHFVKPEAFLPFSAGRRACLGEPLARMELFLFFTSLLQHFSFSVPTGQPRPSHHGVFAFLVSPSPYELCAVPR

## CC(=O)O.O=S(=O)(c1cccc(CCCCOCCCCCCNC[C@H](O)c2ccc(O)c(CO)c2)c1)C1CCCC1
[1]
  IC50: 6.4 µM
[2]
  blood plasma ratio: 1.3
[3]
  fraction unbound: 0.02
[4]
  clearance: 53 mL/min/kg
[5]
  Drug metabolism: Active
[6]
  CL: 62%
[7]
  Drug metabolism: Active
[8]
  EC50: 0.501 µM
[9]
  fold change (FC): 5
[10]
  Activity: Non-toxic
[11]
  bioavailability: 3%
[12]
  bioavailability: < 2%
[13]
  IC50: 0.1 µM
[14]
  metabolised at 2 h, 1 µM: 90%
[15]
  Drug metabolism: Active
[16]
  Time: 20 h
[17]
  EC50: 0.794 µM
[18]
  IC50: > 10 µM
[19]
  Drug metabolism: Active
[20]
  fraction unbound: 0.03
[21]
  fraction unbound: 0.02
[22]
  Vd: 1.1 L/kg
[23]
  CLH: 8 mL/min/g
[24]
  IC50: 0.1 µM
[25]
  half-life: 30 min
[26]
  half-life: 24 min
[27]
  clearance: 3.7 mL/min/kg
[28]
  blood plasma ratio: 0.6
[29]
  Activity: Non-toxic
[30]
  blood plasma ratio: 0.65
[31]
  AUC at 7 h: 15.9 ng·h/mL

Source: ChEMBL document CHEMBL3124822, “Discovery of a rapidly metabolized, long-acting β(2) adrenergic receptor agonist with a short onset time incorporating a sulfone group suitable for once-daily dosing” (J Med Chem, 2014)
